From ChEMBL document CHEMBL1140539, “Modification of cap group in delta-lactam-based histone deacetylase (HDAC) inhibitors” (Bioorg Med Chem Lett, 2007)
pIC50: −log10 of the molar value.

Experiments:
Histone deacetylase = test: Inhibition of HDAC in HeLa cell lysates; assay type: protein assay, Homo sapiens
PC-3 = test: Growth inhibition of human PC3 cells by SRB assay; assay type: functional
MDA-MB-231 [1] = test: Growth inhibition of human MDA-MB-231 cells by SRB assay; assay type: functional
NUGC-3 = test: Growth inhibition of human NUGC3 cells by SRB assay; assay type: functional
HCT-15 = test: Growth inhibition of human HCT15 cells by SRB assay; assay type: functional
ACHN = test: Growth inhibition of human ACHN cells by SRB assay; assay type: functional
MDA-MB-231 [2] = test: Antitumor activity against MDA-MB-231 cells xenografted BALB/c nude mouse assessed as body weight at 30 mg/kg, ip for 15 days; assay type: functional, Homo sapiens; settings: route intraperitoneal
In short: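 Nude mice carrying MDA-MB-231 human breast xenografts were dosed once daily by intraperitoneal injection at 30 mg/kg. Dosing began once tumours reached 50–60 mm³.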

[3] = target: Histone deacetylase (Homo sapiens) (UniProt Q13547+O15379+Q9UBN7+Q92769+Q9UQL6+Q8WUI4+Q9BY41+Q96DB2+P56524+Q9UKV0+Q969S8); settings: HeLa
MDA-MB-231 [4] = test: Antitumor activity against MDA-MB-231 cells xenografted BALB/c nude mouse at 30 mg/kg, ip for 15 days; assay type: functional, Homo sapiens; settings: MDA-MB-231, ip, 360 h, route intraperitoneal

SMILES | IC50 (Histone deacetylase) | GI50 (PC-3) | GI50 (MDA-MB-231 [1]) | GI50 (NUGC-3) | GI50 (HCT-15) | GI50 (ACHN) | Activity (MDA-MB-231 [2]) | pIC50 [3] | inhibition in vivo at 30 mg/kg (MDA-MB-231 [4])
O=C(CCC1=CCCN(CCCc2ccc(-c3ccccc3)cc2)C1=O)NO | 0.27 µM | 3.23 µM | 1.04 µM | 3.7 µM | 3.19 µM | 2.49 µM |  |  | 
CC(=O)Nc1ccc(CN2CCC=C(CCC(=O)NO)C2=O)cc1 | 0.82 µM | > 10 µM |  |  |  |  |  |  | 
O=C(CCC1=CCCN(CCc2cccc3ccccc23)C1=O)NO | 0.32 µM | 2.58 µM | 2.53 µM | 3.26 µM | 5.43 µM | 6.62 µM |  |  | 
O=C(CCC1=CCCN(Cc2ccc(NC(=O)c3ccccc3)cc2)C1=O)NO | 0.51 µM | > 10 µM | 6.03 µM | > 10 µM | > 10 µM | > 10 µM |  |  | 
O=C(CCC1=CCCN(Cc2ccc(F)cc2)C1=O)NO | 0.56 µM |  |  |  | 9.96 µM |  |  |  | 
O=C(CCC1=CCCN(CCCc2ccc3ccccc3c2)C1=O)NO | 0.03 µM | 0.3 µM | 0.56 µM | 0.79 µM | 0.53 µM | 0.46 µM |  |  | 
O=C(CCCCCCC(=O)Nc1ccccc1)NO [VORINOSTAT] |  |  |  |  |  | 2.22 µM | 100% |  | 
O=C(CCC1=CCCN(CCc2ccc(-c3ccccc3)cc2)C1=O)NO | 0.23 µM | 0.53 µM | 0.28 µM | 1.65 µM | 1 µM | 1.18 µM |  |  | 
Cc1cccc(CN2CCC=C(CCC(=O)NO)C2=O)c1 | 1.9 µM | > 10 µM | 8.12 µM |  | > 10 µM | 4.38 µM |  |  | 
O=C(CCC1=CCCN(CCCCc2ccc(-c3ccccc3)cc2)C1=O)NO | 0.2 µM | 2.95 µM | 1.28 µM | 4.2 µM | 4.56 µM | 2.67 µM |  |  | 
Cc1ccccc1CN1CCC=C(CCC(=O)NO)C1=O | 2.97 µM | > 10 µM | 4.92 µM |  | > 10 µM | > 10 µM |  |  | 
O=C(CCC1=CCCN(Cc2ccc([N+](=O)[O-])cc2)C1=O)NO | 0.23 µM | 3.01 µM | 0.47 µM | 1.11 µM | > 10 µM | 5.21 µM |  |  | 
O=C(CCC1=CCCN(Cc2ccc(Br)cc2)C1=O)NO | 0.45 µM | 3.15 µM | 1.63 µM |  | 1.72 µM | 2.48 µM |  |  | 
Cc1ccc(S(=O)(=O)Nc2ccc(CN3CCC=C(CCC(=O)NO)C3=O)cc2)cc1 | 0.59 µM | 1.8 µM | 0.56 µM |  | > 10 µM | 0.37 µM |  |  | 
COc1ccc(CN2CCC=C(CCC(=O)NO)C2=O)cc1 | 0.44 µM | 7.08 µM | 3.86 µM |  | 6.89 µM | 1.67 µM |  |  | 
Cc1ccc(CN2CCC=C(CCC(=O)NO)C2=O)cc1 | 2.1 µM | 8.1 µM | 1.43 µM |  | 8.51 µM | 5 µM |  |  | 
O=C(CCC1=CCCN(Cc2ccc3ccccc3c2)C1=O)NO |  |  |  |  |  |  |  | < 5.00 | 
COc1ccccc1CN1CCC=C(CCC(=O)NO)C1=O | 0.86 µM | > 10 µM | > 10 µM |  | > 10 µM | > 10 µM |  |  | 
COc1cccc(CN2CCC=C(CCC(=O)NO)C2=O)c1 | 1.94 µM | > 10 µM | 3.92 µM |  | 9.03 µM | 7.6 µM |  |  | 
O=C(CCC1=CCCN(CCc2ccc3ccccc3c2)C1=O)NO | 0.037 µM | 0.61 µM | 0.28 µM | 0.37 µM | 1.16 µM | 1.18 µM | 94% |  | 51%
O=C(CCC1=CCCN(CCCCc2cccc3ccccc23)C1=O)NO | 0.11 µM | 1.69 µM | 1.47 µM | 2.01 µM | 1.67 µM | 1.82 µM |  |  | 
